Assay outcomes: PubChem BioAssay, Broad Institute
An excerpt weighted towards active compounds, which were near 3.1% of everything screened.
CFTR F508del cor = correctors of CFTR F508del function in bronchial epithelial cells; CFBE cells, YFP halide quenching; stimulated with forskolin plus potentiator P3; % fluorescence drop versus neutral controls; activity (quench increase), % at 7.58 µM; actives 0.36% (n = 350,000);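 active = mean added fluorescence quench of at least 8% versus neutral control, with both replicates also reaching 8%; inconclusive = only one of the mean or replicate conditions met; inactive = mean below 8% and not both replicates reaching 8%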;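 note: cells transiently co-express mutant CFTR-F508del with the halide-sensitive YFP; corrector assay measuring rescue of mutant channel to the surface after 24 h compound exposure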
ERAP1 HTS inh = ERAP1 (human) enzyme inhibition; recombinant ERAP1, Leu-AMC fluorescence, 60 min; inhibition, % at 10.7 µM; actives 0.15% (n = 340,000);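 active = mean replicate inhibition of at least 30%, or all replicates individually reaching that 30% level; inactive = mean below 30% and not every replicate reaching it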
Target sequence (Q9NZ08 whole entry, looked up): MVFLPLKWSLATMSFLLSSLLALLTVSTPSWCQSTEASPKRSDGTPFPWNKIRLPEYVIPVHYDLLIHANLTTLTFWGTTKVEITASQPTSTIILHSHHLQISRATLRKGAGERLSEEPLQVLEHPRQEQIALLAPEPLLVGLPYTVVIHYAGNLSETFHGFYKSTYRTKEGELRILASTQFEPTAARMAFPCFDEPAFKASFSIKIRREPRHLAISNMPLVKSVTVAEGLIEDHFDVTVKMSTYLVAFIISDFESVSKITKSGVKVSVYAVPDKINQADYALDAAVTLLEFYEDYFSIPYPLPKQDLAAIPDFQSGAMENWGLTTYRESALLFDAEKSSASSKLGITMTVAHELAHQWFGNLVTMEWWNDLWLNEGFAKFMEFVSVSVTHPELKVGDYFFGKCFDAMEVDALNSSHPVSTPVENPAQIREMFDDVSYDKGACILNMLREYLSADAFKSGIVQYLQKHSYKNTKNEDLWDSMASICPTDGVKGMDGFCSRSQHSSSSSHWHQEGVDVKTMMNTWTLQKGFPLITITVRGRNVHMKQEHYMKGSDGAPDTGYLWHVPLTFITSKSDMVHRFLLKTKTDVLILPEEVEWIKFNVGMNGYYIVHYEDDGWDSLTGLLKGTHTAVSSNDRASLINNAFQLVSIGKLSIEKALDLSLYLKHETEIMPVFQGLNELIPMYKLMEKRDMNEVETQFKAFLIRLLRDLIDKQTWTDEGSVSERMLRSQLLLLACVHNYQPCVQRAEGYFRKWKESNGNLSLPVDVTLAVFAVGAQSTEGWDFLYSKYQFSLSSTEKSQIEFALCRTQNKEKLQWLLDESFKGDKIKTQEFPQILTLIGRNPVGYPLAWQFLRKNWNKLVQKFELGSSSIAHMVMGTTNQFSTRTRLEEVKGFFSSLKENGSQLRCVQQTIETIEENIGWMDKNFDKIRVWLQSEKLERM
S100A4 MyoIIA = inhibitors of human S100A4 binding to myosin IIA peptide | P26447 | actives 0.14% (n = 360,000) | inhibition, % at 10.7 µM | S100A4/TAMRA-MyoIIA peptide fluorescence polarization;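 active = mean inhibition of at least 70% across replicates, with every replicate also reaching that level; inconclusive = mean inhibition reaches 70% but some replicates fall short; inactive = mean inhibition below 70%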
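System – human S100A4 monomer protein, biochemical binding assay · Buffer or medium – Calcium-containing HEPES buffer, pH 7.2 · Timing – 5 min between mix addition and reading · Also added – TAMRA-labelled myosin IIA heavy-chain peptide probe, 5 nM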
SIRT5 block = blocks human SIRT5 desuccinylation of peptide | AID 652115 | actives 1.1% (n = 330,000) | inhibition, % at 15 µM | Q9NXA8 | Purified SirT5, succinyl-peptide AMC, trypsin-coupled fluorescence; in the data active = inhibition above about 15%; inconclusive = no clear call, values can overlap the other calls
rRNA inh HTS = inhibitors of bacterial rRNA selective over humanized ribosomes; E. coli WT GFP vs humanized-ribosome RFP mutants, fluorescence, 24 h; active compounds read low; DMSO median 0, no signal -100; actives 1.6% (n = 350,000); AID 720706; GFP signal change (wild-type ribosome), % (test concentration not listed);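 active = significant combined selectivity score with lowered wild-type GFP, culture density cut under 30%, mutant RFP and density less affected; inactive = any of these conditions unmet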
HepG2 tox = HepG2 cell cytotoxicity. shares compounds with rRNA inh HTS. HepG2 viability, ATP luminescence, 72 h. activity change, negative = cytotoxicity, unspecified at 26 µM. 30 tested, under 10 active;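 active = compounds whose fitted half-maximal signal-loss concentration is at most twice their highest valid dose; inconclusive = flat curve with 30 to 70% signal loss, or poor fit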
AID977621 = wild-type E. coli growth inhibition versus H69 humanized strain – H69 mutant RFP, wild-type GFP, cherry-pick, dose response; shares compounds with rRNA inh HTS; fluorescence, 24 h; activity change, negative = inhibition at 50 µM; 1,900 tested, under 10 active;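 active = Wild-type ribosome reporter drop at least double the humanized mutant ribosome reporter drop, growth loss under a set limit; inconclusive = no clear call, values can overlap the other calls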;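 note: wild-type GFP and H69 mutant RFP strains grown together 50/50 in each well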
AID977628 = growth of wild-type and h24-humanized E. coli strains – h24 mutant RFP vs wild-type GFP, cherry-pick, dose response. 1,900 tested, under 10 active. shares compounds with rRNA inh HTS. E. coli WT GFP strain growth, fluorescence, 24 h. activity change, negative = inhibition at 50 µM;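 active = compound lowering the normal-ribosome reporter at least twice as much as the humanized-ribosome reporter, growth loss under a set limit; inconclusive = no clear call, values can overlap the other calls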;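 note: wild-type GFP and h24 humanized RFP strains co-cultured 1 to 1 per well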
A number is an active result; - = inactive; ? = inconclusive; . = no result given.

SMILES	CFTR F508del cor	ERAP1 HTS inh	S100A4 MyoIIA	SIRT5 block	rRNA inh HTS	AID977621	AID977628	others
CS(=O)(=O)c1ccc(C(=O)Nc2nc(-c3ccco3)c(-c3ccco3)s2)cc1	-	-	-	-	-19.0	-	?
Cc1nn(S(=O)(=O)c2ccc(Cl)cc2)c(C)c1Sc1ccc([N+](=O)[O-])cc1	15	-	-	-	-28	-	.
O=c1[nH]c(C2CCCN(S(=O)(=O)c3ccccc3Cl)C2)nc2c1nnn2Cc1ccc2c(c1)OCCO2 (stereo unspecified)	-	-	-	-	-17.6	-	.
CC(C)[C@H](NC(=O)c1ccc([N+](=O)[O-])cc1Cl)C(=O)N1CCN(C/C=C/c2ccccc2)CC1	-	-	-	-	-21	.	?
COc1ccccc1NC(=O)CSc1ncc(CO)n1Cc1ccc(F)cc1	-	-	-	-	-20	-	-
O=S(=O)(c1ccc(F)cc1)N1CCCCN2[C@H](CO)[C@@H](c3ccc(C#CC4CC4)cc3)[C@@H]2C1	-	-	-	-	-	.	.
CCN(C[C@H]1[C@@H](c2ccc(-c3ccccc3)cc2)[C@@H](CO)N1C(C)=O)C(C)=O	-	-	-	-	-	.	.
CCc1cc2c(nc1CC)CCCN2Cc1ccc(Br)cc1	-	-	-	.	-26	-	.
COc1ccc(Nc2oc(-c3ccco3)nc2S(=O)(=O)c2ccc(F)cc2)cc1	-	-	-	-	-29	.	.	HepG2 tox=-
O=C(c1cccs1)c1c[nH]cc1-c1ccccc1	-	-	-	-	-30	-	-
Cc1ccccc1NS(=O)(=O)c1cc(C(=O)NCCC2=CCCCC2)ccc1C	-	-	-	-	-17	-	?
Cc1sc(NC(=O)CN2CCOCC2)nc1-c1ccc2c(c1)CCN2S(=O)(=O)c1ccccc1	-	-	-	-	-20.8	-	.
CN(C)S(=O)(=O)c1ccc(Cl)c(C(=O)OCC(=O)NC(=O)c2cccn2C)c1	.	-	-	-	-21	-	-
NC(=O)c1ccc(=O)n(C2OC(CO)C(O)C2O)c1 (stereo unspecified)	-	-	-	-	-	.	.
O=C(Nc1cccc(S(=O)(=O)N2CCCCC2)c1)c1ccc(OCC2CCCO2)cc1 (stereo unspecified)	-	-	-	-	-	.	.
CO[C@@H]1CN(C)C(=O)c2cc(NC(=O)C3CCC3)ccc2OC[C@@H](C)N(Cc2nccs2)C[C@@H]1C	-	-	-	-	-	.	.
COc1ccc(C#Cc2c(-c3ccc(OC)cc3)oc3ccc(-c4ccc(OC)cc4)cc23)cc1	-	-	-	-	-	.	.
O=S(=O)(c1ccccc1)N1CC[C@@H]2[C@H](CO)Nc3ccc(Br)cc3[C@@H]21	-	-	-	-	-42	-	.
O=C(NC(Cc1c[nH]c2ccccc12)C(=O)O)c1ccc(F)cc1 (stereo unspecified)	-	-	-	-	-	.	.
N#Cc1ccc(C(=O)Nc2ccn(-c3ccccc3)n2)cc1	-	-	-	-	-14	-	.
COCC(=O)N(C)C[C@H]1Oc2cc(C3=CCCCC3)ccc2S(=O)(=O)N([C@@H](C)CO)C[C@H]1C	-	-	-	-	-	.	.
O=S1(=O)N[C@H](Cc2ccccc2)COc2cccc(N3CCC[C@H]3CO)c21	-	.	-	-	-22	-	.
C[C@@H]1CCCCO[C@@H](CN(C)C(=O)CCCN(C)C)[C@H](C)CN([C@@H](C)CO)C(=O)c2cc(NC(=O)Nc3cccc4ccccc34)ccc2O1	-	-	-	-	-	.	?
Cc1cccc(C2NC(=O)c3ccccc3N2)c1 (stereo unspecified)	-	-	-	.	-	.	.
O=C(Nc1ccc2c(c1)[C@H]1C[C@H](CC(=O)N3CCOCC3)O[C@@H](CO)[C@H]1O2)NC1CCCC1	-	-	-	-	-	.	.
SMILES	CFTR F508del cor	ERAP1 HTS inh	S100A4 MyoIIA	SIRT5 block	rRNA inh HTS	AID977621	AID977628	others
Cc1ccc(NS(=O)(=O)c2cc(C(=O)N3CCc4ccccc4C3)ccc2Cl)cc1	-	-	-	-	-29	-	.
COc1ccc(NS(=O)(=O)c2cc(OC)ccc2OC)cc1	-	.	-	-	-	.	.
Fc1ccccc1C1CCN(Cc2nc(CC3CC3)no2)C1 (stereo unspecified)	-	-	-	-	-18	-	-
S=c1nc(-c2cccc(Br)c2)[nH][nH]1	-	-	-	-	-20.2	-	-
CO[C@H]1CN(C)C(=O)c2cc(NC(=O)Nc3cccc(F)c3)ccc2OC[C@@H](C)N(C(=O)C2CC2)C[C@H]1C	-	.	.	.	-	.	.
CC(C)C#Cc1ccc2c(c1)O[C@@H](CN(C)C(=O)c1cccnc1)[C@H](C)CN([C@H](C)CO)S2(=O)=O	-	-	-	-	-	.	.
CCC(C)C(=O)Nc1nc2ccc(OC)cc2s1 (stereo unspecified)	-	-	-	-	-22	-	.
COc1ccc(CN(C)C(=O)c2cc(-c3ccc(OC)c(OC)c3)nc3ccccc23)c(OC)c1	-	-	-	-	-23.0	-	-
Cc1ccc2nc(NNC(=O)c3ccc4c(c3)OCCO4)sc2c1	-	-	-	-	-	.	.
COc1cc(C=O)ccc1OS(=O)(=O)c1ccccc1[N+](=O)[O-]	-	-	-	-	-	.	.
COc1ccccc1NC(=O)COC(=O)Cc1c[nH]c2ccccc12	-	-	-	-	-17	-	-
CC(=O)CSc1ccc(-c2nc3ccccc3[nH]2)cn1	-	-	-	-	-23.7	-	-
C[C@@H]1CN([C@@H](C)CO)C(=O)c2cc(NC(=O)Nc3cccc4ccccc34)ccc2O[C@@H](C)CCCCO[C@H]1CN(C)C(=O)CCCN(C)C	-	-	-	-	-	.	?
C[C@H](CO)N1C[C@H](C)[C@H](CN(C)C(=O)NC2CCCC2)Oc2ncc(-c3ccccc3F)cc2C1=O	-	-	-	-	-	.	.
COc1ccc(/C=N/NC(=O)c2ccccc2O)cc1CN1CCOCC1	-	.	-	-	-	.	.
c1ccc(Cc2nc3ccccc3s2)cc1	-	-	-	-	-18	.	-
C[C@H]1CCCCO[C@H](CN(C)S(=O)(=O)c2ccc(F)cc2)[C@@H](C)CN([C@@H](C)CO)C(=O)c2cc(NS(=O)(=O)c3cccs3)ccc2O1	-	-	-	-	-	.	.
COc1cc(C#N)ccc1OCC(=O)Nc1cccc(S(=O)(=O)N2CCCC2)c1	-	-	-	-	-25.9	.	-
O=C(Nc1ccccc1Cl)c1ccc2c(c1)N(Cc1ccc(F)cc1)C(=O)CS2=O (stereo unspecified)	-	-	-	-	-23	-	.
CN1C(=O)c2cc(NC(=O)C3CCOCC3)ccc2OC[C@@H]2O[C@@H](CC(=O)O)CC[C@H]21	-	-	-	-	-	.	.
CC(=O)Cc1cc(O)c2ccccc2c1OC(=O)c1ccc(Br)cc1	-	-	-	-	-14.5	-	-
OC[C@H]1[C@@H](c2ccc(-c3ccccc3)cc2)[C@@H]2CN(Cc3ccccn3)CCCCN12	-	-	-	-	-	.	.
